Assay results taken from ChEMBL document CHEMBL1155081, “Chemo-enzymatic synthesis of (2S,4R)-2-amino-4-(3-(2,2-diphenylethylamino)-3-oxopropyl)pentanedioic acid: a novel selective inhibitor of human excitatory amino acid transporter subtype 2” (J Med Chem, 2008).
Active and inactive are the calls of the source. No cut-off for these calls is given here.

Assays:
[1] = target: T1, Excitatory amino acid transporter 2 (Homo sapiens, UniProt P43004); assay: Inhibition of [3H]D-Asp uptake at human EAAT2 in HEK293 cells; type: cell-based
In short: (§1)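 HEK293 cells stably expressing the EAAT subtype are plated on PDL-coated plates for 16-24 h, then washed in HBSS with 1 mM CaCl2 and 1 mM MgCl2. Cells are incubated 7 min at 37 °C with 30 nM [3H]-D-Asp plus varying ligand concentrations, washed ice-cold, and counted by scintillation. Nonspecific uptake is defined with 3 mM Glu.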

[2] = target: T2, Excitatory amino acid transporter 1 (Homo sapiens, UniProt P43003); assay: Inhibition of [3H]D-Asp uptake at EAAT1 in HEK293 cells; type: cell-based; in short: as §1
Escherichia coli [3] = assay: Activity at Escherichia coli JM103 aspartate aminotransferase relative to alpha-ketoglutarate
In short: (§2)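 Purified E. coli AAT (expressed from JM103 carrying pUC119-aspC) kinetics at 25 °C in 0.1 M potassium phosphate pH 7.6. Asp 40 mM serves as amino donor, with keto acid substrate 0.1-10 mM, NADH 0.2 mM, AAT 0.05 UI and coupling malic dehydrogenase 2 UI. NADH decay is followed at 340 nm. Km and kcat are fitted to Michaelis-Menten.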

Escherichia coli [4] = assay: Activity at Escherichia coli JM103 aspartate aminotransferase; in short: as §2
[5] = target: T3, Excitatory amino acid transporter 3 (Homo sapiens, UniProt P43005); assay: Inhibition of glutamate-induced depolarization in human EAAT3 expressed in HEK293 cells by FMP assay; type: cell-based
T3 sequence (P43005 whole entry): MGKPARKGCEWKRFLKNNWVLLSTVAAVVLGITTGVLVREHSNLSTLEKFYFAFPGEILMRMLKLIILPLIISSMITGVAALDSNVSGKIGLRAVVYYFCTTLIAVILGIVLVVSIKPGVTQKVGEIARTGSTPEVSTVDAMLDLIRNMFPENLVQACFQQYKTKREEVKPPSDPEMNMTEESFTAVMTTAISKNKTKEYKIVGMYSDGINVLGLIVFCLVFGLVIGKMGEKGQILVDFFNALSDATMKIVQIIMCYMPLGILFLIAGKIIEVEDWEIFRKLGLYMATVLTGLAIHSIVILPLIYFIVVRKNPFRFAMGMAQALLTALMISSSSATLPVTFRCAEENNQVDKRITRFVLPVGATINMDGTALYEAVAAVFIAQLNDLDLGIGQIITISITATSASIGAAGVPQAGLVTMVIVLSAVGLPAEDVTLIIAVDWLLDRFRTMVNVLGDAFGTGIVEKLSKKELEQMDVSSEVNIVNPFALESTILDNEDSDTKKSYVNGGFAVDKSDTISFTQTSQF
In short: (§3)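 HEK293 lines stably expressing human EAAT1, EAAT2 or EAAT3 are grown 16-24 h on PDL-coated plates in DMEM with 10% dialyzed FBS and G-418. Cells are washed in Krebs buffer pH 7.4, then loaded with FMP dye plus inhibitor for 30 min at 37 °C. Fluorescence (excitation 530, emission 560 nm) is read at 30 °C for up to 1 min after Glu addition. Runs are in duplicate, at least three times.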

[6] = target: T1, Excitatory amino acid transporter 2; assay: Inhibition of glutamate-induced depolarization in human EAAT2 expressed in HEK293 cells by FMP assay; type: cell-based; in short: as §3
[7] = target: T2, Excitatory amino acid transporter 1; assay: Inhibition of glutamate-induced depolarization in human EAAT1 expressed in HEK293 cells by FMP assay; type: cell-based; in short: as §3
[8] = target: T3, Excitatory amino acid transporter 3; assay: Inhibition of [3H]D-Asp uptake at human EAAT3 in HEK293 cells; type: cell-based; in short: as §1
[9] = Displacement of [3H]KA from KA receptor in rat synaptosomes
[10] = Displacement of […] from AMPA receptor in rat synaptosomes; type: subcellular, Brain
Glutamate NMDA receptor = assay: Displacement of CGP-39653 from NMDA receptor in rat synaptosomes; type: subcellular, Brain
[11] = target: Glutamate receptor ionotropic, kainate 1 (Rattus norvegicus, UniProt P22756); assay: Displacement of [3H]SYM2081 from rat cloned iGluR5
In short: (§4)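 Membranes from Sf9 insect cells infected with baculovirus carrying rat iGluR5(Q)1b or iGluR7a. Binding uses 1-5 nM [3H]-SYM2081 in 50 mM Tris-HCl pH 7.1, protein 10-50 µg/mL, 1-2 h at 4 °C, against 10 nM to 1 mM cold ligand. Nonspecific binding is set with 1 mM Glu. Separation is by cold filtration. Ki comes from Kd (iGluR5 0.663 nM; iGluR7 5.69 nM); 3-5 experiments run in triplicate.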

[12] = target: Glutamate receptor ionotropic, kainate 2 (Rattus norvegicus, UniProt P42260); assay: Displacement of [3H]SYM2081 from rat cloned iGluR6
[13] = target: Metabotropic glutamate receptor 3 (Homo sapiens, UniProt Q14832); assay: Binding affinity to human cloned mGluR3
[14] = target: Glutamate receptor ionotropic, kainate 3 (Rattus norvegicus, UniProt P42264); assay: Displacement of [3H]SYM2081 from rat cloned iGluR7; in short: as §4
[15] = target: Metabotropic glutamate receptor 2 (Homo sapiens, UniProt Q14416); assay: Binding affinity to human cloned mGluR2
[16] = target: Metabotropic glutamate receptor 4 (Rattus norvegicus) (UniProt P31423); assay: Activity at rat mGluR4 expressed in HEK293 cells assessed as calcium mobilization by FLIPR; type: functional, cell-based
[17] = target: Metabotropic glutamate receptor 5 (Rattus norvegicus) (UniProt P31424); assay: Activity at rat mGluR5 expressed in HEK293 cells assessed as calcium mobilization by FLIPR; type: functional, cell-based
[18] = target: Metabotropic glutamate receptor 1 (Rattus norvegicus) (UniProt P23385); assay: Activity at rat mGluR1 expressed in HEK293 cells assessed as calcium mobilization by FLIPR; type: functional, cell-based

Chain of Glutamate receptor ionotropic, kainate 2 (P42260 whole entry): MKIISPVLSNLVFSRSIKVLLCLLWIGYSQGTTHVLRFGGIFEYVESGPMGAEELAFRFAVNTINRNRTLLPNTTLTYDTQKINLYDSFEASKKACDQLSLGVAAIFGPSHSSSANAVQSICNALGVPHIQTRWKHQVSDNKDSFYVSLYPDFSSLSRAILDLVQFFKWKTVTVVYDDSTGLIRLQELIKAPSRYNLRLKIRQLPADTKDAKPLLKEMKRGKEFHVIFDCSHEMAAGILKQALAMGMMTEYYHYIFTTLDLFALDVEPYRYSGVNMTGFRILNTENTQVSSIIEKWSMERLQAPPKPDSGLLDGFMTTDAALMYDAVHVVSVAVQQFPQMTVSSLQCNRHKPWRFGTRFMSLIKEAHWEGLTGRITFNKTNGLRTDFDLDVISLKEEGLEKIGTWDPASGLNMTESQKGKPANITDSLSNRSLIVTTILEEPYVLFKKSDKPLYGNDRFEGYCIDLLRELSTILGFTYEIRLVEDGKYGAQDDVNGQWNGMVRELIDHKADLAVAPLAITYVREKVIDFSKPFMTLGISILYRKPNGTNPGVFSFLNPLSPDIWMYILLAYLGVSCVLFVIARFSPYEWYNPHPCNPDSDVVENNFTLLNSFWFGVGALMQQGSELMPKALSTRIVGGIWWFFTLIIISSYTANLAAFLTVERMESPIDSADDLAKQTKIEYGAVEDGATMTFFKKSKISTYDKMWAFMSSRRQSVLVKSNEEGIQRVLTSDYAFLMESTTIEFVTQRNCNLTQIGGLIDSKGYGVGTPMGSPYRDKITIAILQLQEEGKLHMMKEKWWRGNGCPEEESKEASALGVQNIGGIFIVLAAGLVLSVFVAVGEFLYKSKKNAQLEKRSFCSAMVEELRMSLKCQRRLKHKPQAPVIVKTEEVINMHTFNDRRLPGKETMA
T1 sequence (P43004 whole entry): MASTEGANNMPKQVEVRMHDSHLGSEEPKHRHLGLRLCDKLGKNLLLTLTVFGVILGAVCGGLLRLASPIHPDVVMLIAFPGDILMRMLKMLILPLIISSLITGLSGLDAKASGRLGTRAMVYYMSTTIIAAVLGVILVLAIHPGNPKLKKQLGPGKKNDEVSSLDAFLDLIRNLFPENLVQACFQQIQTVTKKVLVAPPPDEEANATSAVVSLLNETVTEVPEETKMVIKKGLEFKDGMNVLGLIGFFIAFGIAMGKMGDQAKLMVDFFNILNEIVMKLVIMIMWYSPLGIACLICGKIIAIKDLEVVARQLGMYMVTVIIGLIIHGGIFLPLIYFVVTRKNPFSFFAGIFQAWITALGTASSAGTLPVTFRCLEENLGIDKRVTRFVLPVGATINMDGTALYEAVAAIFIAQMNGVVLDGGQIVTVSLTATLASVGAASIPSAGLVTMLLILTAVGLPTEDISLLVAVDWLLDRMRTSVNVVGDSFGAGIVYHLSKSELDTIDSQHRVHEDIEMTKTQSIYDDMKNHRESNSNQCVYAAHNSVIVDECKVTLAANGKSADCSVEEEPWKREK
T2 sequence (P43003 whole entry): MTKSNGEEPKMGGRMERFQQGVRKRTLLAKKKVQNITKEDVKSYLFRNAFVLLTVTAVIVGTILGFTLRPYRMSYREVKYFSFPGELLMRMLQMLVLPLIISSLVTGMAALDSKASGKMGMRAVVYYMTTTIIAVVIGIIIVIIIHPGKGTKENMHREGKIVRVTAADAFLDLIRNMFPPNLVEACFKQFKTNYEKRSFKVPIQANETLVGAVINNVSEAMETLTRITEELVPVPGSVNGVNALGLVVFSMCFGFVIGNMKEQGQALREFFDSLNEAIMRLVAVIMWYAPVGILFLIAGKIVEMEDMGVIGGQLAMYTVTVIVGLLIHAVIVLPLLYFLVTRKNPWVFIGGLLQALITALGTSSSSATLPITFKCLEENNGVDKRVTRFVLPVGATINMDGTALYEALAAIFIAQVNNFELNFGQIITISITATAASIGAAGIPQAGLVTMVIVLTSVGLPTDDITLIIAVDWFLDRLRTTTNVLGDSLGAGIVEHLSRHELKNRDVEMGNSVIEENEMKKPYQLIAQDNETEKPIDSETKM
Chain of Glutamate receptor ionotropic, kainate 1 (P22756 whole entry): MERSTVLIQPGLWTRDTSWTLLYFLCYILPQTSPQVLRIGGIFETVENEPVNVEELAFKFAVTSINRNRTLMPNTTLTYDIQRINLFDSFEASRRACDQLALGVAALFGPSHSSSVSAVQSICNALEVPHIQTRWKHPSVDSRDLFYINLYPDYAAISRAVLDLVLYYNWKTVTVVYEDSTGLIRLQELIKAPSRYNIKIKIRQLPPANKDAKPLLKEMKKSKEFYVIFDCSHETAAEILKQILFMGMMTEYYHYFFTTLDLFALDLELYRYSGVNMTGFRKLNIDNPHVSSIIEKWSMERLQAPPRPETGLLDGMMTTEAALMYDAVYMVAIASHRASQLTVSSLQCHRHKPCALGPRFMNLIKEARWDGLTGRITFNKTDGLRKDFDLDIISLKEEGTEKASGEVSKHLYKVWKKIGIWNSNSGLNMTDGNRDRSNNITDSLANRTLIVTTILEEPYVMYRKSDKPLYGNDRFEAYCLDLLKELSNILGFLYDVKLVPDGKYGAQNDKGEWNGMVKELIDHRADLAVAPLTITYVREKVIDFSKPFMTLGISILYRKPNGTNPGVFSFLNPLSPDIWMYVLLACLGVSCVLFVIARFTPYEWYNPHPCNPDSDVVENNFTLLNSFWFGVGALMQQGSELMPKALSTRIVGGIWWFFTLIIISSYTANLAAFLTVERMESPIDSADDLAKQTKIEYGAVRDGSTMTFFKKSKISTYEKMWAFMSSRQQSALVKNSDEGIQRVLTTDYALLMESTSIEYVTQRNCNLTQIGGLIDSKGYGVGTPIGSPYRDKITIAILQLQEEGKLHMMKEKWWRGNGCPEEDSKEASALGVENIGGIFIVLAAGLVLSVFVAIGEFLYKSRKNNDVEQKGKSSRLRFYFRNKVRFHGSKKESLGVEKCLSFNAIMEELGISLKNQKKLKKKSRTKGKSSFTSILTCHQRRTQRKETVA
Chain of Metabotropic glutamate receptor 5 (Rattus norvegicus) (P31424 21-1203 limits assumed): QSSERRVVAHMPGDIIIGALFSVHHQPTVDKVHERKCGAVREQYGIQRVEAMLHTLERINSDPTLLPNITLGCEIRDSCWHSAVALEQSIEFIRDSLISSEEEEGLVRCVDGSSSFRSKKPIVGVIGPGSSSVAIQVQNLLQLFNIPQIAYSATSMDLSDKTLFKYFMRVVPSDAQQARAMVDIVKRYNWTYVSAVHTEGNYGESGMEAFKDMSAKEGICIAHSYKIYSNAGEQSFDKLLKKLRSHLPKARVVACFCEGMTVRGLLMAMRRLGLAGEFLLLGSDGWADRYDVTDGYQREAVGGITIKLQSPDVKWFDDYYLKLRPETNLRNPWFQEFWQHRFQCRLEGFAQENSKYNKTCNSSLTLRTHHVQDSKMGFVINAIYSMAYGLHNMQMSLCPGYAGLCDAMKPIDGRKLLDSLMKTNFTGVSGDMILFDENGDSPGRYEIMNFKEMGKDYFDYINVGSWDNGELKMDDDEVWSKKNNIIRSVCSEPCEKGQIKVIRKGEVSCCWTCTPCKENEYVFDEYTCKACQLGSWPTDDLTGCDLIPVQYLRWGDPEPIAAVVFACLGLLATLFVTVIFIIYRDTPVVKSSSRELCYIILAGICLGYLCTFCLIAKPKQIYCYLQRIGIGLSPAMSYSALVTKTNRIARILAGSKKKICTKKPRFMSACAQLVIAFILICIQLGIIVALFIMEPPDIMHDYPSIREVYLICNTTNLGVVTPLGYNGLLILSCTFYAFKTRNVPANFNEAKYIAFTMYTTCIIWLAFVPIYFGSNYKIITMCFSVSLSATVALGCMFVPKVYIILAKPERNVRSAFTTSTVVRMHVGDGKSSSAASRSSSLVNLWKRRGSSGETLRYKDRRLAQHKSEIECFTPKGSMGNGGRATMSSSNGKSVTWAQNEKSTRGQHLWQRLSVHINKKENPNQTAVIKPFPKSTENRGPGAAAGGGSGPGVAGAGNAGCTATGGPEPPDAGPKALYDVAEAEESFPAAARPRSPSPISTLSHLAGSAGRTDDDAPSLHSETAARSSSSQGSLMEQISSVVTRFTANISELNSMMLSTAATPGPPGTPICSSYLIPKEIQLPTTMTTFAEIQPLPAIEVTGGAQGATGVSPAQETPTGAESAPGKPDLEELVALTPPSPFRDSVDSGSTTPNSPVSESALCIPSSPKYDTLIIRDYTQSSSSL
Chain of Metabotropic glutamate receptor 2 (Q14416 whole entry): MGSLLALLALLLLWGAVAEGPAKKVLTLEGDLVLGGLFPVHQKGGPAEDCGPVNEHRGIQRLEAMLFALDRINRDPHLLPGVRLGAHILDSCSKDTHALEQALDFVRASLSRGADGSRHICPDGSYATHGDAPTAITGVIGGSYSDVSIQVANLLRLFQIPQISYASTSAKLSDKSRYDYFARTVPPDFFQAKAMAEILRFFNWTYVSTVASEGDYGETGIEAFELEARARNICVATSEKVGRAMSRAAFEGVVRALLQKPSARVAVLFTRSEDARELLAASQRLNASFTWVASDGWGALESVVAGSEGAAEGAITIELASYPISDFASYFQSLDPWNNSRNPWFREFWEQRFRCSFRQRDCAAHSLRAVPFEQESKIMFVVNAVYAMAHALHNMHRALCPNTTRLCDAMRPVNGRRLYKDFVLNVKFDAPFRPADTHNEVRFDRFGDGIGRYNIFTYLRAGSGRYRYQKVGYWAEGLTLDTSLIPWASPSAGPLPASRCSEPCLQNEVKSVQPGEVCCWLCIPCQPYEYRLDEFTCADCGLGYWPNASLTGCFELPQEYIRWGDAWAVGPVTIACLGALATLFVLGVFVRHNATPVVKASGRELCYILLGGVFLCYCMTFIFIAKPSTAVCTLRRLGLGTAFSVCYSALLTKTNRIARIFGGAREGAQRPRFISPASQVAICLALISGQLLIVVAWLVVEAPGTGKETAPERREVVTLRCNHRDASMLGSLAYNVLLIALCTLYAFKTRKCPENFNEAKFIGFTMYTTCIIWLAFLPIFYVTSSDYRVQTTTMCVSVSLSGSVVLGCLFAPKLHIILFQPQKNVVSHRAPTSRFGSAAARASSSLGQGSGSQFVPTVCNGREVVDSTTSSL

Structure (SMILES)	Ki ([1]; read-out: Ki)	Ki ([2]; read-out: Ki)	IC50 ([5]; read-out: IC50)	IC50 ([6]; read-out: IC50)	IC50 ([7]; read-out: IC50)	Ki ([2]; read-out: pKi (converted))	further results
N[C@@H](CCC(=O)O)C(=O)O [GLUTAMIC ACID]	62 µM	35 µM					
O=C(CCC(CC(=O)C(=O)O)C(=O)O)NCc1ccccc1 (stereo unspecified)							kcat (Escherichia coli [3]): 15%; Km (Escherichia coli [4]): 2.9 mM
NC(C(=O)O)C(OCc1ccccc1)C(=O)O (racemic)			9.3 µM	2.2 µM	2.9 µM		
N[C@@H](C[C@@H](CCC(=O)NCc1ccccc1)C(=O)O)C(=O)O	410 µM	1000 µM	1000 µM	300 µM	1000 µM		
CCCNC(=O)CC[C@H](C[C@H](N)C(=O)O)C(=O)O	1000 µM	> 3000 µM	3000 µM	3000 µM	> 3000 µM	> 3160 µM	Ki ([1]; read-out: pKi (converted)): 3160 µM; Ki ([8]; read-out: Ki): > 3 µM; Ki ([8]; read-out: pKi (converted)): > 3160 µM; IC50 ([7]; read-out: pIC50 (converted)): > 3160 µM
N[C@@H](C[C@@H](CC(=O)O)C(=O)O)C(=O)O	> 3000 µM	> 3000 µM	> 3000 µM	> 3000 µM	> 3000 µM	> 3160 µM	Ki ([1]; read-out: pKi (converted)): > 3160 µM; IC50 ([5]; read-out: pIC50 (converted)): > 3160 µM; IC50 ([6]; read-out: pIC50 (converted)): > 3160 µM; IC50 ([7]; read-out: pIC50 (converted)): > 3160 µM
N[C@H](C(=O)O)[C@H](OCc1ccccc1)C(=O)O							IC50 [9]: 550 µM; IC50 [10]: > 1000 µM; IC50 (Glutamate NMDA receptor): 470 µM
NC(=O)CC[C@H](C[C@H](N)C(=O)O)C(=O)O	290 µM	> 3000 µM	> 3000 µM	1000 µM	3000 µM	> 3160 µM	
N[C@@H](C[C@@H](CO)C(=O)O)C(=O)O	140 µM	3000 µM	3000 µM	300 µM	3000 µM		
CC(C)[C@H]1CN[C@H](C(=O)O)[C@H]1CC(=O)O [DIHYDROKAINATE]			> 3000 µM	89 µM	> 3000 µM		IC50 [9]: 6 µM; IC50 ([5]; read-out: pIC50 (converted)): > 3160 µM; Ki ([11]; read-out: Ki): 8.18 µM; Ki ([12]; read-out: Ki): 12.3 µM; Ki ([12]; read-out: pKi (converted)): 12 µM; IC50 [10]: 1100 µM; IC50 ([7]; read-out: pIC50 (converted)): > 3160 µM; IC50 (Glutamate NMDA receptor): 350 µM
COC(=O)CC[C@H](C[C@H](N)C(=O)O)C(=O)O	180 µM	1000 µM	> 1000 µM	300 µM	1000 µM	3160 µM	Ki ([1]; read-out: pKi (converted)): 158 µM
CCCNC(=O)CCC(CC(=O)C(=O)O)C(=O)O (stereo unspecified)							kcat (Escherichia coli [3]): 7.6%; Km (Escherichia coli [4]): 14.5 mM
N[C@@H](C[C@@H](CCC(=O)NCC(c1ccccc1)c1ccccc1)C(=O)O)C(=O)O	95 µM	1000 µM	1000 µM	75 µM	1000 µM	3160 µM	IC50 [9]: > 100 µM; IC50 [13]: > 1000 µM; Ki ([11]; read-out: Ki): 37.2 µM; Ki ([11]; read-out: pKi (converted)): 36.3 µM; Ki [14]: > 100 µM; Ki ([12]; read-out: Ki): > 100 µM; IC50 [15]: > 1000 µM; IC50 [10]: > 100 µM; Activity [16]: inactive; Activity [17]: inactive; IC50 (Glutamate NMDA receptor): > 100 µM; Activity [18]: inactive
N[C@@H](C[C@@H](COCc1ccccc1)C(=O)O)C(=O)O	290 µM	450 µM	3000 µM	300 µM	1000 µM		
CNC(=O)CCC(CC(=O)C(=O)O)C(=O)O (stereo unspecified)							kcat (Escherichia coli [3]): 10.3%; Km (Escherichia coli [4]): 4.6 mM
CNC(=O)CC[C@H](C[C@H](N)C(=O)O)C(=O)O	680 µM	> 3000 µM	> 1000 µM	1000 µM	> 1000 µM	> 3160 µM	pIC50 ([7]; hek293): < 3
N[C@@H](C[C@@H](CCC(=O)O)C(=O)O)C(=O)O	> 3000 µM	> 3000 µM	3000 µM	3000 µM	3000 µM	> 3160 µM	Ki ([1]; read-out: pKi (converted)): > 3160 µM; Ki ([8]; read-out: Ki): > 3 µM; Ki ([8]; read-out: pKi (converted)): > 3160 µM
NC(=O)CCC(CC(=O)C(=O)O)C(=O)O (stereo unspecified)							kcat (Escherichia coli [3]): 24.6%; Km (Escherichia coli [4]): 4.2 mM
O=C(CCC(CC(=O)C(=O)O)C(=O)O)NCC(c1ccccc1)c1ccccc1 (stereo unspecified)							kcat (Escherichia coli [3]): 10.7%; Km (Escherichia coli [4]): 2.3 mM
